# Bioassay records (PubChem)
# Most compounds without a hit are left out; they make up all but 2.4% or so of the library.
# SR-BI uptake up: activators of SR-BI mediated HDL lipid uptake. CHO ldlA[mSR-BI] cells, DiI-HDL uptake fluorescence, 3 h; 100 = double the neutral-control signal. activation, % at 12.5 µM. 0.096% of 320,000 active. AID 504775;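 active = mean replicate activation of at least 60% and every replicate at or above 60%; inconclusive = mean or all-replicate condition met, but not both; inactive = mean below 60% and not all replicates reaching 60%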;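 note: 0% = median plate neutral-control signal and 100% = twice that signal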
#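 System: LDL receptor-deficient CHO ldlA cells overexpressing murine SR-BI | Timing: 3 h uptake period with compound, 37 °C | Medium: HEPES-buffered (25 mM, pH 7.4) F12 plus 0.5% BSA | Dosing: Single-point compound dose | Signal: Bottom-read fluorescence, 550/595 nm | Read-out: Retained DiI signal reflecting DiI-HDL uptake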
# HTR2A ag: mouse HTR2A agonism via beta-arrestin recruitment | CHO-K1 mHTR2A beta-arrestin complementation, luminescence; percent of 30 µM serotonin response | activation, % at 7.6 µM | 0.66% of 360,000 active;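 active = activation above a run cutoff, the mean activation of all tested compounds plus 3 SD, cut at about 14% in these data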;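 note: 0% = plate median of compound wells and 100% = 30 µM serotonin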
# Target sequence (P35363 whole entry, looked up): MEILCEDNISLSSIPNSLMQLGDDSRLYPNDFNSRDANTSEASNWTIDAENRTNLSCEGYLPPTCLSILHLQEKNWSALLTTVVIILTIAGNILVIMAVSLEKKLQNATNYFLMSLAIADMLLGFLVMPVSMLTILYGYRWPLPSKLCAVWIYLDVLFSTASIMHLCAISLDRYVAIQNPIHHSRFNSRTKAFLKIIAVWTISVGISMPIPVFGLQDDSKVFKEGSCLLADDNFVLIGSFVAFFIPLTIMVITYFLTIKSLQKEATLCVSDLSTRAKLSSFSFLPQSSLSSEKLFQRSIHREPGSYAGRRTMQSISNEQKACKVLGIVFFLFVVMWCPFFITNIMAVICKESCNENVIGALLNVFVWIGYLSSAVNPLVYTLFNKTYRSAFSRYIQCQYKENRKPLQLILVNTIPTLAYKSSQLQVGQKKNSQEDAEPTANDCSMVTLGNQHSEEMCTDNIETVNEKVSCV
# SR-BI DiI inh: blocks mouse SR-BI lipid uptake from DiI-HDL. AID 488896. Q61009. inhibition, % at 12.5 µM. 0.96% of 320,000 active. ldlA[mSR-BI] CHO cells, DiI-HDL uptake fluorescence, 3 h;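 active = mean replicate inhibition of at least 70% and a set share of replicates each scoring 70 or more; inconclusive = meets just one of the two criteria; inactive = fails both criteria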;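 note: 0% = median of neutral control wells and 100% = median of positive control wells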
# Calb FLC: affects C. albicans growth with fluconazole. C. albicans CaCi-2 + fluconazole, Alamar Blue growth, 48 h. 0.57% of 300,000 active. growth inhibition, % (concentration not given with the values). AID 1979;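 active = growth inhibition above about 58% in most replicates, limit read from the data, passing the limit was not always enough; inconclusive = exactly half the replicates above a set limit; inactive = most replicates below a set limit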;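 note: all wells also contain fluconazole at 8 µg/ml as a sub-toxic cotreatment; 0% = median of DMSO wells and 100% = median of geldanamycin control wells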
# MIN6 prolif: inducers of beta-cell replication in MIN6 cells; MIN6 cells proliferation, ATPlite luminescence, 48 h; cells starved in 0.2% serum; 100% = growth in 10% serum; proliferation, % at 10 µM; 0.29% of 330,000 active; AID 2380;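 active = compounds whose signal lies at least 3.5 SD above the mean of all wells on their plate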;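 note: 0% = DMSO-treated cells in low-serum medium and 100% = 10% serum control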
# Insulin prom up: MIN6 insulin promoter up-regulation; MIN6 insulin promoter-GFP reporter, high-content imaging; stronger effect = higher value; z-score at 5 µM; 0.3% of 190,000 active; AID 1625;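 active = z-score above 3 at 5 µM with at least 500 cells counted in the well; inconclusive = wells under 500 cells, flagged as cytotoxic or low count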
# * marks the source's active call; other numbers are inactive results; ? = inconclusive; . = not tested or not shown.
SMILES,SR-BI uptake up,HTR2A ag,SR-BI DiI inh,Calb FLC,MIN6 prolif,Insulin prom up
CCOc1ccc(NC(=O)CN(C)C(=O)c2cccc3ccccc23)cc1OCC,-78,4,78*,.,4,.
CCNC(=O)C1(C)CCN(C(=O)c2cc(F)cc(F)c2)C1 (configuration not stated),.,-1,.,.,.,.
CN(C)Cc1ccccc1-c1cccc2nccn12,.,4,.,.,.,.
O=C(Nc1ccc(CN2CCOCC2)cc1)c1ccc(-c2cccc([N+](=O)[O-])c2)o1,-72,-11,72*,11,-2,.
CCOC(=O)c1cc(NC(=O)N(C)C2CCCCC2)c(C)nc1C,-74,5,74*,0,0,.
Clc1cccc(CN2CCN(c3ncccn3)CC2)c1Cl,18,14,-18,1,1,.
CCc1ccc(/C=C/C(=O)c2cc(Br)ccc(=O)c2O)cc1,-7,-2,7,94*,-6,0.2
COc1ccc(-c2csc(NC(=O)c3cccc(N4C(=O)CCC4=O)c3)n2)cc1OC,-72,5,72*,.,2,.
O=C(O)CC12CSc3[nH]c(=O)sc3C1c1ccccc1OC2=O (configuration not stated),.,.,.,1,.,3.2*
CSCCC(NC(=O)c1ccco1)c1nc2ccccc2[nH]1 (configuration not stated),8,2,-8,0,-2,.
COc1ccc(NC(=O)C2CCN(C(=O)C3CC(=O)N(c4ccc(C)cc4)C3)CC2)cc1 (configuration not stated),-20,-1,20,-4,-1,.
Cc1ccc(S(=O)(=O)N2CCCC2C(=O)N(C)Cc2cccs2)cc1 (configuration not stated),21,1,-21,33,1,4.2*
C=C(C)Cn1c2ccc(NC(=O)NCc3ccc(F)cc3)cc2c(=O)n1C,.,-3,.,.,.,.
O=C(COc1ccccc1)Nc1cccc(-c2nn[nH]n2)c1,12,6,-12,-3,-1,.
COc1cccc(CN2C(=O)C3(C(C#N)=C(N)OC4=C3C(=O)CCC4)c3ccccc32)c1 (configuration not stated),-12,7,12,91*,-2,-2.1
COc1ccc(OC)c(NC(=O)Cc2csc(NC(=O)Nc3ccccc3OC)n2)c1,-76,-1,76*,-14,-4,.
COc1cccc(C2C(C(=O)c3cc4ccccc4o3)=C(O)C(=O)N2c2cc(C)on2)c1OC (configuration not stated),17,-1,-17,78*,-2,-0.42
O=C(NCC(=O)N1CCCC1)NN=Cc1ccccc1O,.,0,.,.,.,.
CCOC(=O)C(=NC(C)CC)NNc1cccc(C(F)(F)F)c1 (configuration not stated),-14,1,14,-5,-4,-0.32
Oc1ccccc1/C=N/Nc1nccnc1Cl,-48,-4,48,97*,-5,.
Cn1c(-c2c(N)n(CCc3ccccc3)c3nc4ccccc4nc23)nc2ccccc21,-65,-4,65,94*,-5,1.7
CCOc1ccccc1NC(=O)c1cc(-c2ccccn2)nc2ccccc12,-75,1,75*,.,7,.
CCOC(=O)C1CCN(C(=O)c2ccc3c(=O)n4nc(Nc5cc(C)ccc5C)sc4nc3c2)CC1,-6,3,6,88*,-6,.
COc1ccc(S(=O)(=O)N(C)C[C@@H]2OCCCC[C@H](C)Oc3ccc(NC(=O)Nc4ccc(C(F)(F)F)cc4)cc3C(=O)N([C@H](C)CO)C[C@H]2C)cc1,.,-1,.,.,.,.
C[C@@H]1CN([C@@H](C)CO)C(=O)c2cc(Br)cnc2O[C@H]1CN(C)C(=O)Cc1cccnc1,.,0,.,.,.,.
SMILES,SR-BI uptake up,HTR2A ag,SR-BI DiI inh,Calb FLC,MIN6 prolif,Insulin prom up
CCOC(=O)c1csc(N)c1-c1ccc([N+](=O)[O-])cc1,69*,-2,-69,3,-3,-1
CCc1ccc(CNC(=O)C2CC(=O)N(C3CCCC3)C2)cc1 (configuration not stated),.,8,33,-2,-2,.
CCc1nc2ccc(C(=O)NCCOc3ccc(OC)cc3)cn2c1N(CC)Cc1ccc(OC)c(OC)c1,.,-4,.,.,.,.
CCCCC1=CC2=C(c3ccco3)C(=O)C(C)(OC(=O)c3ccc(OC)cc3)C(=O)C2=CN1Cc1ccc(OC)cc1 (configuration not stated),.,.,.,22,-5,-0.32
O=[N+]([O-])c1ccc(N2CCN(Cc3ccc([N+](=O)[O-])o3)CC2)cc1,-13,2,13,133*,-3,.
O=C(CC(=O)c1ccccc1)Nc1cccnc1,-14,5,14,-6,7,-0.22
CCC1CN(C(=O)NCc2ccc(C)cc2)c2cc(C)ccc2O1 (configuration not stated),-78,7,78*,-5,-2,.
O=C(Nc1ccc(-c2csc(Nc3ccccc3)n2)cc1)c1cc([N+](=O)[O-])cc(C(F)(F)F)c1,-96,5,96*,5,-8,.
CN(C)c1ccc(C(=O)N/N=C/c2cc(Br)cc(Br)c2O)cc1,.,2,.,73,-4,4.7*
C[C@H](CO)N1C[C@H](C)[C@@H](CN(C)C(=O)c2ccccc2)Oc2cc(C#C[C@@H](C)O)ccc2S1(=O)=O,.,9,.,.,.,.
CC1CCN(C2=C(NS(=O)(=O)c3ccc(Cl)cc3)C(=O)c3ccccc3C2=O)CC1,-4,3,4,38,-6,-0.28
N#Cc1ccc(-c2ccc(Cl)cc2)nc1SCC(=O)c1cccc(Cl)c1,-62,0,62,-4,-4,6.9*
CC(C)c1ccc(NC(=O)C2(C)Cc3c(-c4ccccc4)ccnc3O2)cc1 (configuration not stated),.,-4,.,.,.,.
COc1ccc(NC(=O)N2CCN(c3nc(-c4cccc(OC)c4)cs3)CC2)cc1,-71,-2,71*,1,-3,?
CC(C)(C)OC(=O)NCCCC[C@H](NC(=O)c1[nH]cnc1C(=O)Nc1ccc(CNC(=O)OC(C)(C)C)cc1)C(=O)OC(C)(C)C,.,.,.,.,-8,0
Cc1ccc(N/C(=C\C(=O)c2ccccc2)C(=O)O)cc1,1,0,-1,-21,7.1*,.
Cc1ccnc(NC(=O)C(Cc2ccccc2)NC(=O)c2ccccc2)c1 (configuration not stated),0,-6,0,.,-3,.
Cc1cccc(/C=C/C(=O)c2cc(Br)ccc(=O)c2O)c1,3,4,-3,100*,-7,0.19
Cc1[nH]nc2c1C1(CCN(Cc3ccccc3)CC1)C(C#N)=C(N)O2,4,9,-4,0,-3,0.12
COC(=O)c1cc(NC(=S)Nc2cc(Cl)cc(Cl)c2)cc(C(=O)OC)c1,-86,6,86*,-50,-6,0.03
CCCCN1C(=O)C(C(=O)OCC)CC2=C1CCCC2=O (configuration not stated),6,-2,-6,.,.,.
C=CC[C@@H]1C=C(C)C[C@H](C)C[C@H](OC)[C@H]2O[C@@](O)(C(=O)C(=O)N3CCCC[C@H]3C(=O)O[C@H](/C(C)=C/[C@@H]3CC[C@@H](O)[C@H](OC)C3)[C@H](C)[C@@H](O)CC1=O)[C@H](C)C[C@@H]2OC,.,.,.,117*,0,.
CC(C)C[C@@H](CN1CCCC1CN1C(=S)NC[C@@H]1Cc1ccc(O)cc1)N1C[C@H](Cc2ccc(O)cc2)N(CCc2ccccc2)C1=S (some centres not stated),177*,-5,-177,.,.,.
O=C(O)/C=C/c1ccc([N+](=O)[O-])o1,25,-2,-25,12,-2,-0.22
